Assays:
[1] = target: T1, recombinant human CYP2A6 (Homo sapiens, UniProt P11509); test: PCB biotransformation assay with recombinant human CYP2A6; type: in vitro ADME; conditions: for enantiomeric fraction (EF) of OH-PCB metabolite, CYP2A6: EF = Area E1/(Area E1 + Area E2), 50 μM PCB, 60 min, 37 °C, 10 pmol/mL P450; for metabolite as percent of ΣOH-PCBs of the parent PCB, CYP2A6: racemic PCB 50 µM, 10 pmol P450/mL, 37°C, mean ± SD; for ratio of 3–103: 5–95: 4–95: 4’−95 (relative to 4’−95 = 1), recombinant CYP2A6: PCB 95 incubation
T1 sequence (P11509 1-494): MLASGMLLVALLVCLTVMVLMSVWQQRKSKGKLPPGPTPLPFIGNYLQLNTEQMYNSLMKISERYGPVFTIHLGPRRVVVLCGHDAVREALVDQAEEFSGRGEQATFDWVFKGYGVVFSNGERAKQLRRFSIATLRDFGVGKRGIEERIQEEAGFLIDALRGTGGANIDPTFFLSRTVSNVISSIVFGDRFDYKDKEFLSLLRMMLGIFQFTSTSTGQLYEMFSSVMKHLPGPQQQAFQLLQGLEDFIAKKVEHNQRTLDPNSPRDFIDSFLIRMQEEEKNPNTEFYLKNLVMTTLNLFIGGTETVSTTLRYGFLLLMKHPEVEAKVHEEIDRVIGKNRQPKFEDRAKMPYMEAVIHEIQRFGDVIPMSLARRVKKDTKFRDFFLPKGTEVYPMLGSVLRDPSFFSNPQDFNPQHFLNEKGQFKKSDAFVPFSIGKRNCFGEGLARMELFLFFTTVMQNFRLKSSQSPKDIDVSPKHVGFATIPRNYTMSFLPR

[2] = system: human liver microsomes (HLMs); conditions: cited from earlier work; for enantiomeric fraction (EF) of 1,2-shift products, HLMs: incubations with HLMs; for ratio of 3–103: 5–95: 4–95: 4’−95 (relative to 4’−95 = 1), HLMs: PCB 95 with HLMs; for enantiomeric fraction (EF) of 5-hydroxylated metabolites, HLMs: metabolism studies with HLMs
[3] = target: T2, recombinant human CYP2B6 (Homo sapiens, UniProt P20813); test: PCB biotransformation assay with recombinant human CYP2B6; type: in vitro ADME; conditions: for enantiomeric fraction (EF) of OH-PCB metabolite, CYP2B6: EF = Area E1/(Area E1 + Area E2), 50 μM PCB, 60 min, 37 °C, 10 pmol/mL P450; for metabolite as percent of ΣOH-PCBs of the parent PCB, CYP2B6: racemic PCB 50 µM, 10 pmol P450/mL, 37°C, mean ± SD
T2 sequence (P20813 1-491): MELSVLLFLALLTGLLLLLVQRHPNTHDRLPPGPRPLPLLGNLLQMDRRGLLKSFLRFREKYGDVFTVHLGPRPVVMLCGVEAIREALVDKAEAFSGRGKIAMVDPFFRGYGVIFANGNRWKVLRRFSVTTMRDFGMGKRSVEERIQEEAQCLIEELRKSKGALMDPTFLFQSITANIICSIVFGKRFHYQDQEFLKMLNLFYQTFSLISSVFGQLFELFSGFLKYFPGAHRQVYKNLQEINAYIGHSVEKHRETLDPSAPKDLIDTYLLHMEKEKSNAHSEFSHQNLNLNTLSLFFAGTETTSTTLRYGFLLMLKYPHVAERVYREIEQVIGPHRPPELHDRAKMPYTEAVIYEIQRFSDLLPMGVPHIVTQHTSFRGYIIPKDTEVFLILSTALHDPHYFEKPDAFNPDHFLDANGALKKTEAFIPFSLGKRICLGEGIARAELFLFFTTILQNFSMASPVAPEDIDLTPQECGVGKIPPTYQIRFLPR

[4] = target: T2, recombinant human CYP2B6; conditions: cited from earlier work
[5] = target: T3, recombinant human CYP1A2 (Homo sapiens, UniProt P05177); conditions: cited from earlier work
T3 sequence (P05177 1-516): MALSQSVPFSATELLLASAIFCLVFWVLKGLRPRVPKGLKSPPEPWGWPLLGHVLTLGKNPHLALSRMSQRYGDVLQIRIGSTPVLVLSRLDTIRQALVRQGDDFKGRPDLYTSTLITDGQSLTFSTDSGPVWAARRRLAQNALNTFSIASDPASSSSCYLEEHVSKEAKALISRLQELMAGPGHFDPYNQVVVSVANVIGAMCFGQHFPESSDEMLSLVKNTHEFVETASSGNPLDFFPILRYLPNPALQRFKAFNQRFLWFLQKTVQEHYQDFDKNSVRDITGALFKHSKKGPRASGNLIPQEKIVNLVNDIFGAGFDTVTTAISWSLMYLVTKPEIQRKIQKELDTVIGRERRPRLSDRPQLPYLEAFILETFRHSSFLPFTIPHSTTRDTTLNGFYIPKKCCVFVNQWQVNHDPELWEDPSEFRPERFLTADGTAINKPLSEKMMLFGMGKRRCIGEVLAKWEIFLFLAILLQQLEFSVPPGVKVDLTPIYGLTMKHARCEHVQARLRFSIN

[6] = target: T4, recombinant human CYP3A4 (Homo sapiens, UniProt P08684); conditions: cited from earlier work
T4 sequence (P08684 whole entry): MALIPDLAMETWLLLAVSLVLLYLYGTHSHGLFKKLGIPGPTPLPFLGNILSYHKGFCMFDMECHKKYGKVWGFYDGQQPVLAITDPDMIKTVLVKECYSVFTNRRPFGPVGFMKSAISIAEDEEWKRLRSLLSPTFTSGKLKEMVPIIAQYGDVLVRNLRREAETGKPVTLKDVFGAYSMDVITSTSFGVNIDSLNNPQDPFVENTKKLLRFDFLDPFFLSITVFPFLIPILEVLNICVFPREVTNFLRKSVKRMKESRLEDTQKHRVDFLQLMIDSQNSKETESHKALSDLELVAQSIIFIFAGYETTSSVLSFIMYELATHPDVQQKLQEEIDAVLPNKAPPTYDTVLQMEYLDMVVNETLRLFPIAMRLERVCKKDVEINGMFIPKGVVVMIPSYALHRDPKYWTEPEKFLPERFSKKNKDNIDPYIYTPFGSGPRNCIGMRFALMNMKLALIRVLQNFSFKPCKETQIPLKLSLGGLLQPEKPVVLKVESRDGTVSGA

[7] = target: recombinant human CYP2E1 (Homo sapiens, UniProt P05181); conditions: cited from earlier work
Sequence of recombinant human CYP2E1 (P05181 whole entry): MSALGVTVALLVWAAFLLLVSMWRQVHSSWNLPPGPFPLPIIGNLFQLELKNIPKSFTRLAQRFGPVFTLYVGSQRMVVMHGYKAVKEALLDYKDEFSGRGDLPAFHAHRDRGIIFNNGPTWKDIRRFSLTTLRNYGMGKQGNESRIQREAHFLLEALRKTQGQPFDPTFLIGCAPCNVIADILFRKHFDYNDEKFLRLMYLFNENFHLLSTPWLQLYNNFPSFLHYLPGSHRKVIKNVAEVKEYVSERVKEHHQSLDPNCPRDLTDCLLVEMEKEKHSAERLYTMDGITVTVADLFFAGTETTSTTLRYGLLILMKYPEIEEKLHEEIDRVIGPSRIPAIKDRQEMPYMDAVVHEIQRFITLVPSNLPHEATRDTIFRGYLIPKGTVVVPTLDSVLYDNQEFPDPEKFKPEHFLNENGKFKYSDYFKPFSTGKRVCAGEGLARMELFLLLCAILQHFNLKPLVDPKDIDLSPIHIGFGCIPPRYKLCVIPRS

[8] = target: T4, recombinant human CYP3A4; test: PCB biotransformation assay with recombinant human CYP3A4; type: in vitro ADME; conditions: racemic PCB 50 µM; 10 pmol P450/mL; 37°C
Method in brief: (§1)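 Human P450 co-expressed with human CYP-reductase in E. coli, 10 pmol/mL, in 0.1 M phosphate pH 7.4 with 3 mM MgCl2 and NADPH-regenerating system (~1 mM NADPH final). After 5 min preincubation, racemic PCB added (50 µM final, DMSO ≤0.5% v/v); incubated up to 60 min at 37°C; stopped with ice-cold NaOH plus heating. OH-PCBs identified as methylated derivatives by high-resolution GC/TOF-MS in 60-min extracts. Control Bactosomes; triplicates.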

[9] = target: T3, recombinant human CYP1A2; test: PCB biotransformation assay with recombinant human CYP1A2; type: in vitro ADME; conditions: racemic PCB 50 µM; 10 pmol P450/mL; 37°C
Method in brief: as §1

Oc1c(Cl)cc(Cl)c(-c2ccc(Cl)cc2Cl)c1Cl [3–100]
enantiomeric fraction (EF) of OH-PCB metabolite, CYP2A6 [1]: 0.92 | metabolite as percent of ΣOH-PCBs of the parent PCB, CYP2A6 [1]: 81 ± 2% | enantiomeric fraction (EF) of 1,2-shift products, HLMs [2]: 0.85

Oc1c(Cl)cc(Cl)c(-c2cc(Cl)ccc2Cl)c1Cl [3–103]
enantiomeric fraction (EF) of OH-PCB metabolite, CYP2A6 [1]: 0.99 | ratio of 3–103: 5–95: 4–95: 4’−95 (relative to 4’−95 = 1), recombinant CYP2A6 [1]: 0.11 | ratio of 3–103: 5–95: 4–95: 4’−95 (relative to 4’−95 = 1), HLMs [2]: 0.11

Oc1c(Cl)cc(Cl)c(-c2ccc(Cl)c(Cl)c2Cl)c1Cl [3’−140]
metabolite as percent of ΣOH-PCBs of the parent PCB, CYP2A6 [1]: 67 ± 1% | enantiomeric fraction (EF) of 1,2-shift products, HLMs [2]: 0.84

Oc1cc(Cl)c(-c2ccc(Cl)cc2Cl)c(Cl)c1Cl [4–91]
enantiomeric fraction (EF) of OH-PCB metabolite, CYP2A6 [1]: 0.39 | enantiomeric fraction (EF) of OH-PCB metabolite, CYP2B6 [3]: 0.60

Oc1cc(Cl)c(-c2c(Cl)ccc(Cl)c2Cl)c(Cl)c1Cl [4–136]
enantiomeric fraction (EF) of OH-PCB metabolite, CYP2A6 [1]: 0.10 | metabolite as percent of ΣOH-PCBs of the parent PCB, CYP2A6 [1]: 64 ± 2%

Oc1cc(Cl)c(Cl)c(-c2ccc(Cl)cc2Cl)c1Cl [5–91]
enantiomeric fraction (EF) of 5-hydroxylated metabolites, HLMs [2]: 0.47 | enantiomeric fraction (EF) of OH-PCB metabolite, CYP2B6 [3]: 0.49 | metabolite as percent of ΣOH-PCBs of the parent PCB, CYP2B6 [3]: 98.4 ± 0.1%

Oc1cc(Cl)c(Cl)c(-c2cc(Cl)ccc2Cl)c1Cl [5–95]
ratio of 3–103: 5–95: 4–95: 4’−95 (relative to 4’−95 = 1), recombinant CYP2A6 [1]: 0.04 | ratio of 3–103: 5–95: 4–95: 4’−95 (relative to 4’−95 = 1), HLMs [2]: 0.06 | formation rate by CYP2B6, times lower compared to CYP2A6 ([3]; PCB 95 incubation): 2 times

Oc1cc(Cl)c(Cl)c(-c2c(Cl)ccc(Cl)c2Cl)c1Cl [5–136]
ratio of 5–136: 4–136 (4–136 = 1) formed with CYP2A6 ([1]; PCB 136 incubation): 0.3 | ratio of 5–136: 4–136 (4–136 = 1), HLMs ([2]; PCB 136 with HLMs): 0.39 | ratio of 5–136: 4–136 (4–136 = 1), HLMs, earlier study ([2]; PCB 136 with HLMs): 1.3 | enantiomeric fraction (EF) of 5-hydroxylated metabolites, HLMs [2]: 0.31 | enantiomeric fraction (EF) of OH-PCB metabolite, CYP2B6 [3]: 0.50 | metabolite as percent of ΣOH-PCBs of the parent PCB, CYP2B6 [3]: 94 ± 0.3%

Oc1cc(Cl)c(Cl)c(-c2ccc(Cl)c(Cl)c2Cl)c1Cl [5’−132]
enantiomeric fraction (EF) of 5-hydroxylated metabolites, HLMs [2]: 0.19 | enantiomeric fraction (EF) of OH-PCB metabolite, CYP2B6 [3]: 0.32 | metabolite as percent of ΣOH-PCBs of the parent PCB, CYP2B6 [3]: 81 ± 7%

Clc1ccc(Cl)c(-c2cc(Cl)ccc2Cl)c1 [PCB 52, 2,2’,5,5’-tetrachlorobiphenyl]
oxidation by CYP2B6, earlier studies [4]: did not observe any oxidation | metabolism by recombinant CYP1A2, earlier studies [5]: did not metabolize | metabolism by recombinant CYP3A4, earlier studies [6]: did not metabolize | oxidation by CYP2E1, earlier studies [7]: did not observe any oxidation

Clc1ccc(-c2c(Cl)ccc(Cl)c2Cl)c(Cl)c1 [PCB 91, 2,2’,3,4’,6-pentachlorobiphenyl]
OH-PCB metabolites detected in incubations with CYP3A4 [8]: no metabolites were detected | OH-PCB metabolites detected in incubations with CYP1A2 [9]: no metabolites were detected

Clc1ccc(Cl)c(-c2c(Cl)ccc(Cl)c2Cl)c1 [PCB 95, 2,2’,3,5’,6-pentachlorobiphenyl]
oxidation by CYP2B6, earlier studies [4]: did not observe any oxidation | OH-PCB metabolites detected in incubations with CYP3A4 [8]: no metabolites were detected | metabolism by recombinant CYP1A2, earlier studies [5]: did not metabolize | metabolism by recombinant CYP3A4, earlier studies [6]: did not metabolize | oxidation by CYP2E1, earlier studies [7]: did not observe any oxidation | OH-PCB metabolites detected in incubations with CYP1A2 [9]: no metabolites were detected

Clc1ccc(-c2c(Cl)ccc(Cl)c2Cl)c(Cl)c1Cl [PCB 132, 2,2’,3,3’,4,6’-hexachlorobiphenyl]
OH-PCB metabolites detected in incubations with CYP3A4 [8]: no metabolites were detected | OH-PCB metabolites detected in incubations with CYP1A2 [9]: no metabolites were detected

Clc1ccc(Cl)c(-c2c(Cl)ccc(Cl)c2Cl)c1Cl [PCB 136, 2,2’,3,3’,6,6’-hexachlorobiphenyl]
OH-PCB metabolites detected in incubations with CYP3A4 [8]: no metabolites were detected | OH-PCB metabolites detected in incubations with CYP1A2 [9]: no metabolites were detected

Reference: article PMC6380921 (Environmental science & technology, 2019)
